Bioassay records as filed in PubChem.
SENP1 FRET inh: inhibitors of human SENP1 SUMO protease catalytic domain; 360,000 compounds, 0.21% hits; AID 624204; Q9P0U3; inhibition, % at 10 µM; recombinant SENP1 catalytic domain, CyPet-SUMO1-YPet FRET cleavage;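 active means inhibition at least 30% at 10 µM, raw YFP signal under a set limit, fluorescence ratio 0.5 to 1.5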
Target sequence (Q9P0U3 419-644 limits assumed): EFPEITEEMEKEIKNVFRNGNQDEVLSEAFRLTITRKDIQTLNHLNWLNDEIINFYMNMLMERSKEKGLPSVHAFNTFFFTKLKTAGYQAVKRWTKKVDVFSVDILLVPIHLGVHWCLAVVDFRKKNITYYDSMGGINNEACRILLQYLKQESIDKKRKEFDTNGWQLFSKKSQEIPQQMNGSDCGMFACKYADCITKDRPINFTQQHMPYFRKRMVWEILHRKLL
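System: Recombinant human SENP1 catalytic domain, His6-tagged | Incubation: Enzyme reaction for 50 min at room temperature, dark | Medium: Tris pH 8 with BME, BSA, NP40 and catalase | Also added: 25 nM SUMO1 FRET substrate | Compound: 10 µM single point, 0.5% DMSO | Measured by: FRET fluorescence in CFP and YFP emission channels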
SENP8 block-1: SENP8 protease inhibition. inhibition, % at 10 µM. 330,000 compounds, 1.2% hits. purified SENP8, Z-RLRGG-aminoluciferin cleavage, luminescence. Q96LD8; in the data active means inhibition above about 50%
SENP8 block-2: blocks human SENP8 cleavage of Nedd8 substrate. Q96LD8. 360,000 compounds, 0.64% hits. recombinant SENP8, Nedd8 substrate fluorescence. inhibition, % at 20 µM; in the data active means inhibition mostly above about 40%, no sharp cut-off; inactive means mostly below about 27%
Platelet DG rel: platelet dense granule release activity; human platelet-rich plasma, SFLLRN dense granule ATP release, luminescence; inhibition, %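 (compounds screened at 7.5 µM in platelet-rich plasma)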; 300,000 compounds, 0.22% hits;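 active means mean replicate score, as percent of positive control, at or above 50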
SENP6 block: inhibitors of human SENP6 protease; AID 2599; Q9GZR1; Recombinant SENP6 catalytic domain, aminoluciferin luminescence; inhibition, % at 10 µM; 330,000 compounds, 1.8% hits;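 active means inhibition above about 50% at the single tested dose, limit read from the data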
SENP7 inh: SENP7 protease inhibition. recombinant SENP7, Z-RLRGG-aminoluciferin luminescence, 40 min. inhibition, % at 5 µM. 330,000 compounds, 1.5% hits. AID 434973;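 active means inhibition above about 50% at the single test dose, limit read from the data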
Target sequence (Q9BQF6 706-1050 limits assumed): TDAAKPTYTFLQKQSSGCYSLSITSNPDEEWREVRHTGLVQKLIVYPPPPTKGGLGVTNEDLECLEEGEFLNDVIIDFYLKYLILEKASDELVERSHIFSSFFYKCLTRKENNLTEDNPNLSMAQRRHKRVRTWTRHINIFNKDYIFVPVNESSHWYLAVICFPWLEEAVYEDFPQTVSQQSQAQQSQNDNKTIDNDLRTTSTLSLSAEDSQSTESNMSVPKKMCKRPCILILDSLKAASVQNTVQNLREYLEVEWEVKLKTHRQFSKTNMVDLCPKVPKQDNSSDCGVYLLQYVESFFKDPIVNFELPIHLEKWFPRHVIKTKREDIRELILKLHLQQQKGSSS
SENP8 confirm: human SENP8 inhibition, confirmed | shares compounds with SENP7 inh | Recombinant SENP8, Z-RLRGG-aminoluciferin luminescence, 60 min | inhibition, % at 12.5 µM | 6,200 compounds, 40% hits | AID 488912;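 active means mean inhibition across replicates above about 50%, limit read from the data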
SENP6 confirm: confirmation of human SENP6 protease inhibitors; shares compounds with SENP7 inh; recombinant SENP6, Z-RLRGG-aminoluciferin luminescence; inhibition, % at 12.5 µM; 6,200 compounds, 58% hits; AID 488915
SENP7 confirm: human SENP7 inhibition, confirmed; inhibition, % at 12.5 µM; recombinant SENP7, Z-RLRGG-aminoluciferin luminescence, 40 min; 6,200 compounds, 69% hits; shares compounds with SENP7 inh
Casp3 select: caspase-3 inhibition (SENP selectivity assay); 6,200 compounds, 60% hits; shares compounds with SENP7 inh; purified caspase-3, Z-DEVD-aminoluciferin luminescence, 60 min; inhibition, % at 12.5 µM;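 active means mean inhibition above about 50%, limit read from the data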
Luc interf: counter-screen for SENP inhibitors: luminescence interference; inhibition, % at 12.5 µM; 6,200 compounds, 39% hits; shares compounds with SENP7 inh; AID 488919; Pre-incubated SENP8/Z-RLRGG-aminoluciferin, luciferase luminescence interference;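 active means mean inhibition above about 50% when retested at one dose, limit read from the data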
Of the large screens only hits and unclear results are named; the others gave an inactive call (follow-up assays come after a bar, where shown). Hits are enriched below; roughly 2.6% of the tested compounds scored in any of these assays.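 How the source made its calls, unless noted: active means mean inhibition above about 50% in the one-dose retest (limit read from the data); inactive means the rest.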

COc1ccc(C(=O)Nc2ccc3c(c2)C(=O)c2ccccc2C3=O)cc1OC	none
COc1ccc(NC(=O)C2=Cc3ccccc3OC2)cc1	SENP8 block-1 61.3, SENP6 block 68.1, SENP7 inh 72.5 | SENP8 confirm 59.4 | SENP6 confirm 59.7 | SENP7 confirm 86.9 | Casp3 select 65.5 | Luc interf inactive
O=C(O)c1cccc(NC(=O)c2ccc(COc3ccc(Cl)cc3)cc2)c1	SENP8 block-1 53.0, SENP6 block 69.8 | SENP8 confirm inactive | SENP6 confirm inactive | SENP7 confirm 59.1 | Casp3 select inactive | Luc interf inactive
Oc1ccc(NCc2ccccc2OCc2ccccc2F)cc1	SENP8 block-2 76, SENP6 block 60 | SENP8 confirm inactive | SENP6 confirm inactive | SENP7 confirm inactive | Casp3 select inactive | Luc interf inactive
Cn1c(-c2ccc(Br)o2)nc2ccccc21	SENP8 block-1 95, SENP6 block 97, SENP7 inh 99 | SENP8 confirm inactive | SENP6 confirm 98 | SENP7 confirm 103 | Casp3 select 98 | Luc interf 95
Clc1ccc(-c2nc(-c3ccncc3)no2)c(Cl)c1	SENP8 block-1 58.3, SENP6 block 63.2, SENP7 inh 76.7 | SENP8 confirm inactive | SENP6 confirm inactive | SENP7 confirm inactive | Casp3 select inactive | Luc interf inactive
N/C(=N\OC(=O)C1CCCCC1)c1cccc(Br)c1	SENP6 block 69.2 | SENP8 confirm inactive | SENP6 confirm inactive | SENP7 confirm 79.6 | Casp3 select 68.8 | Luc interf 51.4
O=C(Nc1ccc2c(c1)OCCO2)c1cccc(Cl)c1	SENP8 block-1 77, SENP6 block 87, SENP7 inh 85 | SENP8 confirm inactive | SENP6 confirm 86 | SENP7 confirm 97 | Casp3 select 85 | Luc interf 86
CCCc1nnc(NC(=O)CC(=O)Nc2ccccc2C(=O)O)s1	SENP6 block 60.8 | SENP8 confirm 65.4 | SENP6 confirm 60.9 | SENP7 confirm 83.6 | Casp3 select 87.1 | Luc interf 59.6
O=C(CCN1C(=O)/C(=C/c2ccc3c(c2)OCO3)SC1=S)Nc1ccc(C(=O)O)cc1	none
CCOC1OC(=O)C(Cl)=C1Nc1cc(C)ccc1C (stereo unspecified)	none
C/C(CC(C)C)=N/Nc1ccc([N+](=O)[O-])cc1[N+](=O)[O-]	none
COCCN1C(=O)CCC1(C)C(=O)Nc1c(C)cccc1C (stereo unspecified)	none (no result: SENP8 block-1, Platelet DG rel, SENP6 block, SENP7 inh)
CC(=O)Nc1cc(-c2ccccc2)cn2c(-c3ccc(F)cc3)cnc12	none (no result: SENP8 block-1, Platelet DG rel, SENP6 block, SENP7 inh)
Cn1c(-c2ccc(Br)o2)nc2cc(Br)ccc21	SENP8 block-1 85, SENP6 block 95, SENP7 inh 83 (no result: Platelet DG rel) | SENP8 confirm inactive | SENP6 confirm 90 | SENP7 confirm 91 | Casp3 select 89 | Luc interf inactive
CS(=O)(=O)N1CCN(C(=O)c2ccc(Cl)s2)CC1	none
Cc1ccc(C(=O)Nc2nccs2)cc1	none
c1ccc(C2=NNC(=NC3CC3)SC2)cc1	SENP8 block-1 94, SENP6 block 93, SENP7 inh 93 | SENP8 confirm 96 | SENP6 confirm 97 | SENP7 confirm 102 | Casp3 select 98 | Luc interf 95
COc1ccc(C2/C=C\CN(C(=O)OCC3c4ccccc4-c4ccccc43)CC(=O)N2Cc2cccc(F)c2)cc1 (stereo unspecified)	none (no result: SENP8 block-1, Platelet DG rel, SENP6 block)
COc1ccc(CNC(=O)CCn2c(C)csc2=O)cc1	none (no result: Platelet DG rel)
N#Cc1c(C(F)(F)F)cc(-c2cccc(Cl)c2)[nH]c1=O	SENP8 block-1 78, SENP6 block 74 | SENP8 confirm 91 | SENP6 confirm 91 | SENP7 confirm 96 | Casp3 select 74 | Luc interf 89
COc1cccc(NC(=O)[C@H](CC(C)C)NC(=O)N2CCn3c2nc2ccccc23)c1	none
Cc1ccc2nc(SCC(=O)N3c4ccccc4CC3C)c(C)cc2c1 (stereo unspecified)	none
CCC(=O)Nc1cccc(NC(=O)c2ccccc2Br)c1	none
COc1ccc(S(=O)(=O)N2CCOCC2)cc1NC(=O)COC(=O)c1ccc([N+](=O)[O-])s1	SENP8 block-1 67.3, SENP6 block 53.3 (no result: Platelet DG rel) | SENP8 confirm inactive | SENP6 confirm 82.6 | SENP7 confirm inactive | Casp3 select inactive | Luc interf inactive
O=C(OC1CCc2ccccc2C1=O)c1ccccc1O (stereo unspecified)	SENP8 block-1 70, SENP6 block 82, SENP7 inh 80 (no result: Platelet DG rel) | SENP8 confirm 81 | SENP6 confirm 80 | SENP7 confirm 92 | Casp3 select 67 | Luc interf inactive
O=C(N/N=C/c1ccccc1Cl)c1n[nH]c2c1CCCC2	SENP8 block-1 85.8, SENP6 block 68.8, SENP7 inh 98.2 | SENP8 confirm inactive | SENP6 confirm inactive | SENP7 confirm inactive | Casp3 select inactive | Luc interf inactive
CCc1noc(C)c1C(=O)Nc1nc2c(C)cccc2s1	none
O=S(=O)(Nc1ccon1)c1ccc(F)c(F)c1	none
CC(C)(C)C(=O)CSc1nc2c(c(-c3cccs3)c1C#N)CCC2	none
CC(C)(C)c1ccc(/C=C/C(=O)Nc2nncs2)cc1	SENP7 inh 79 | SENP8 confirm inactive | SENP6 confirm inactive | SENP7 confirm inactive | Casp3 select inactive | Luc interf inactive
COCCn1c(C)cc(C(=O)CSc2nc3ccccc3s2)c1C	SENP6 block 53.9 | SENP8 confirm 54.7 | SENP6 confirm inactive | SENP7 confirm 79.9 | Casp3 select inactive | Luc interf inactive
COc1ccc2c(c1)sc1nc(-c3ccccc3)cn12	SENP8 block-1 95.8, Platelet DG rel 54.3, SENP6 block 96.4, SENP7 inh 98.9 | SENP8 confirm inactive | SENP6 confirm 100.9 | SENP7 confirm 103.7 | Casp3 select 98.2 | Luc interf 98.7
O=C1c2cccc3cccc(c23)C(=O)N1CC1CCN(S(=O)(=O)c2ccccc2)CC1	none (no result: SENP8 block-1, Platelet DG rel, SENP6 block, SENP7 inh)
